This is an account of results in ChEMBL document CHEMBL4354873, “Rationally Designed Small-Molecule Inhibitors Targeting an Unconventional Pocket on the TLR8 Protein-Protein Interface” (J Med Chem, 2020).

The structures appear in SMILES notation. The source made the active and inactive calls. The rule behind the calls is not given here.

Data set [1] is described as follows: Cytotoxicity against HEK-Blue cells expressing human TLR8 assessed as reduction in cell viability measured after 24 hrs by CCK8 assay. Type of data set: cell-based. The method, boiled down: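 CCK-8 viability: compounds incubated 24 h at 37 °C with HEK-Blue TLR8 cells (4 × 10⁴ cells/well) or PBMCs (3 × 10⁶ cells/mL). CCK-8 was added at 1:10 for up to 2 h, then absorbance read at 450 nm. Values normalized to untreated cells as 100% survival.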

A further data set concerns the target T1, Toll-like receptor 8 (Homo sapiens, UniProt Q9NR97).
T1 sequence (Q9NR97 whole entry): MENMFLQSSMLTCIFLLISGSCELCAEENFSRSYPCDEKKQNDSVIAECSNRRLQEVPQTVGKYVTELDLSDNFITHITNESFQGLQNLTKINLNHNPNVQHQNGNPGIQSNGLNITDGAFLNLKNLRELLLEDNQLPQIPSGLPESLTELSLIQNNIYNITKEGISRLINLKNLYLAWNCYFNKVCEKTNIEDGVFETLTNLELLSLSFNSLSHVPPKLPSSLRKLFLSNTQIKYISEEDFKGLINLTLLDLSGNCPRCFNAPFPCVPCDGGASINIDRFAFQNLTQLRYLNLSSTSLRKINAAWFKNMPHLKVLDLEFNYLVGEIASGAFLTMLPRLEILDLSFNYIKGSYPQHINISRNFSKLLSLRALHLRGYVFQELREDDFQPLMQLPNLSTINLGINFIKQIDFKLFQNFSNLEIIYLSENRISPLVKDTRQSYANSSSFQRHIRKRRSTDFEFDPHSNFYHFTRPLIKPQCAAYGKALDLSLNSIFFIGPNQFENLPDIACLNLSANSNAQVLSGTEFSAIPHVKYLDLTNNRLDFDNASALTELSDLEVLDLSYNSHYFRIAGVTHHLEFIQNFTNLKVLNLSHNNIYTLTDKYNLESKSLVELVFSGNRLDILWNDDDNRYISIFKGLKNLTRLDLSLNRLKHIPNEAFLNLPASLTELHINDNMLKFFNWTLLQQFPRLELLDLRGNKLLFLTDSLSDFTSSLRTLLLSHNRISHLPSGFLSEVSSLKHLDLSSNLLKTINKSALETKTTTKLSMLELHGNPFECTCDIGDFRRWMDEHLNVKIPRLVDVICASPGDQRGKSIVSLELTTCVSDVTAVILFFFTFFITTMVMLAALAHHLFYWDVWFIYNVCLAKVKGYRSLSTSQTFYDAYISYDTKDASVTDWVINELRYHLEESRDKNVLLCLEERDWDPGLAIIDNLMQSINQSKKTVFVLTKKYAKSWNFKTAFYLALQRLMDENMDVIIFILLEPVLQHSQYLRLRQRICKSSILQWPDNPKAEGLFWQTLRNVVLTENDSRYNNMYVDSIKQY
In words: Inhibition of human TLR8 expressed in HEK-Blue cells assessed as inhibition of R848-induced NF-kappaB activation measured after 24 hrs by quanti-blue based SEAP reporter gene assay. It counts as cell-based.

Data set [2] deals with T2, Toll-like receptor 8 (Homo sapiens) (UniProt Q9NR97).
T2 sequence (whole entry): T1 sequence (Q9NR97 whole entry)
In words: Inhibition of human TLR8 expressed in HEK-Blue cells assessed as inhibition of R848-induced TNFalpha mRNA level at 1 uM measured after 8 hrs by Trizol reagent based qRT-PCR analysis. Type of data set: cell-based. Summed up:
(§1)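 RT-qPCR: HEK-Blue TLR8 cells seeded at 1 × 10⁶/well and grown 24 h, then switched to serum-free medium. Treated with R848 4 µg/mL ± compound 1 µM for 8 h. Total RNA extracted with TRIzol, reverse transcribed, TNF-α and IL-8 mRNA quantified. Three independent biological replicates, mean ± s.d.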
In general terms: Real-time PCR tracks product formation cycle by cycle.

Data set [3] addresses T2, Toll-like receptor 8 (Homo sapiens). In words: Inhibition of human TLR8 expressed in HEK-Blue cells assessed as inhibition of R848-induced IL-8 mRNA level at 1 uM measured after 8 hrs by Trizol reagent based qRT-PCR analysis. Type of data set: cell-based. Summed up: as §1
Data set [4] has the same target. Briefly: Inhibition of TLR8 in human PBMC assessed as reduction in R848-induced TNFalpha production measured after 24 hrs by ELISA. Summed up: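 PBMCs from healthy donors isolated by density gradient centrifugation and cultured at once at 3 × 10⁶ cells/mL in RPMI 1640. Cells received R848 and varying compound concentrations for 24 h. Supernatants spun 10 min at 4 °C, frozen at −80 °C, and TNF-α measured by ELISA.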
For orientation: An ELISA detects its analyte on a solid surface through an enzyme-linked reagent.

For `CSc1nnc(CCCO)n1-c1ccc(Cl)cc1Cl`, the Activity entry in data set [1] was “Non-Toxic”. In general, IC50 refers to the point on the concentration scale where inhibition reaches its midpoint. As for `CSc1nnc(O)n1-c1ccc(Cl)cc1Cl`, the IC50 on Toll-like receptor 8 turned out to be 9 µM. For `Cc1nc(-c2nnc(SCc3ccccc3)n2-c2cccc(F)c2)cs1`, the Activity entry in data set [1] is on record as “Non-Toxic”.

In the case of `NC(=O)CSc1nnc(CCCO)n1-c1ccc(Cl)cc1Cl`, the IC50 on Toll-like receptor 8 is greater than 20 µM.

Turning to `CSc1nnc(CCCO)n1C1CCCCC1`, the IC50 on Toll-like receptor 8 was greater than 20 µM. As for `OCCCc1nnc(S)n1-c1ccc(Cl)cc1Cl`, the 50% inhibitory concentration (IC50) on Toll-like receptor 8 was greater than 20 µM. Further, the inhibition result in data set [2], in data set [3] and in data set [4] was “inactive” throughout.

For the molecule `CSc1nnc(CCCO)n1-c1cccnc1`, the IC50 at Toll-like receptor 8 was greater than 20 µM.

With `NC(=O)Sc1nnc(CCCO)n1-c1ccc(Cl)cc1Cl`, the IC50 on Toll-like receptor 8 was greater than 20 µM.

In the case of `Fc1cccc(-n2c(SCc3c(Cl)cccc3Cl)nnc2C2CC2)c1`, in data set [1], the Activity result was “Non-Toxic”.
